Measurements of several laboratories.
Each line is one published result; the experiments were not run side by side.
BTK: Tyrosine-protein kinase BTK (BTK, Homo sapiens, UniProt Q06187)

C=CC(=O)N1CCC[C@@H]1Cn1nc(-c2ccc(Oc3ccccc3)cc2F)c2c(N)ncnc21  KI (inactivation) (BTK; enzyme activity, inhibitor): 1.8 nM
Cc1ccc(C(=O)Nc2ccc(CN3CCN(C)CC3)c(C(F)(F)F)c2)cc1C#Cc1cnc2cccnn12  remaining activity (Mitogen-activated protein kinase kinase kinase 19 (MAP3K19, Homo sapiens, UniProt Q56UN5); enzyme activity, inhibitor; 23.5 nM): 54%
COc1cccc(OC)c1-c1cc(C(=O)N[C@@H](CC(C)C)C(=O)O)nn1-c1ccnc2cc(Cl)ccc12  Emax (Neurotensin receptor type 1 (NTSR1, Homo sapiens, UniProt P30989); calcium signal, agonist; CHO): 63%
COc1cc(Nc2cnc(C#N)c(O[C@H](C)CN(C)C)n2)ncc1-c1cnn(C)c1  remaining activity (Serine/threonine-protein kinase tousled-like 1 (TLK1, Homo sapiens, UniProt Q9UKI8); enzyme activity, inhibitor, radiometric; 1 µM): 95%
CC(C)(C=C(C#N)C(=O)N1CCC[C@H]1Cn1nc(-c2ccc(Oc3ccccc3)cc2F)c2c(N)ncnc21)N1CCOCC1  kinact/KI (BTK; enzyme activity, inhibitor): 400000 M⁻¹ s⁻¹
CC(C)C[C@H](NC(=O)[C@H](CC(C)C)NC(=O)CNC(=O)[C@H](C)NC(=O)[C@H](C)NC(=O)[C@H](CCCNC(=N)N)NC(=O)CNC(=O)CCCCNC(=O)CCCCNC(=O)CCCCNC(=O)[C@H](CCCCN)NC(=O)[C@H](Cc1ccc(O)cc1)NC(=O)CCc1c[nH]c2ccccc12)C(N)=O  Emax (Neuropeptides B/W receptor type 1 (NPBWR1, Homo sapiens, UniProt P48145); cAMP, agonist, TR-FRET): 94%
COc1ccc(F)cc1C(=O)NCc1ccc(-c2nn([C@@H](C)C(F)(F)F)c(N)c2C(N)=O)cc1  koff (BTK; binding, SPR): 7.9e-05 s⁻¹
Nc1ncnc2occ(-c3ccc(NC(=O)Nc4cc(C(F)(F)F)ccc4F)cc3)c12  remaining signal (Cyclin-dependent kinase 11A (CDK11A, Homo sapiens, UniProt Q9UQ88); cell-free assay; 20 µM): 0.3%
